Data taken from publication PMC9394215 (Journal for Immunotherapy of Cancer, 2022).

What was measured:
[1] = target: T1, NTPDase2 (Homo sapiens, UniProt Q9Y5L3); assay: Malachite green assay, NTPDase2 in COS-7 cell membranes; format: biochemical
T1 sequence (Q9Y5L3 1-495): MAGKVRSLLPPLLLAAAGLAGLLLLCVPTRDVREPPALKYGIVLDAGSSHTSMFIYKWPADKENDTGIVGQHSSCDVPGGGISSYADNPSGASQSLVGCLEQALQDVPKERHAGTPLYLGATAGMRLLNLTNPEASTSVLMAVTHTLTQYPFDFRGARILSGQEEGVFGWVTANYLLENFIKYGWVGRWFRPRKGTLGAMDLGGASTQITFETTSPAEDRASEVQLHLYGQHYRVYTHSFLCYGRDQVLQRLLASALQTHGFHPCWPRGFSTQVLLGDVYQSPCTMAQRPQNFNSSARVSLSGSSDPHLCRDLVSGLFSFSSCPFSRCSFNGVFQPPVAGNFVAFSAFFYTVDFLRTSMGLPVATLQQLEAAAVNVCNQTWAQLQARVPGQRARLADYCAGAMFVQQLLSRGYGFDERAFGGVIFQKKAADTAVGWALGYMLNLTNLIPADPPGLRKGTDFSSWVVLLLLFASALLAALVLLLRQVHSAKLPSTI
How it was run: (§1)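 Human NTPDase2, -3 or -8 was expressed in COS-7 membranes (ca. 100 ng protein, adjusted for 10–20% substrate conversion). Enzyme was preincubated 5 min at 37°C with test compound (50 µM single point, or 0.1–300 µM for curves). It was then incubated 15 min at 37°C with 100 µM ATP in HEPES/CaCl2/MgCl2, pH 7.4, ≤2% DMSO. Malachite green absorbance at 600 nm was corrected by a denatured-enzyme blank; n=3.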

[2] = stated without method or reference; cited from earlier work
[3] = target: T2, Membrane-bound CD73 (Homo sapiens, UniProt P21589); assay: Membrane-bound CD73 inhibition; format: biochemical
T2 sequence (P21589 27-574): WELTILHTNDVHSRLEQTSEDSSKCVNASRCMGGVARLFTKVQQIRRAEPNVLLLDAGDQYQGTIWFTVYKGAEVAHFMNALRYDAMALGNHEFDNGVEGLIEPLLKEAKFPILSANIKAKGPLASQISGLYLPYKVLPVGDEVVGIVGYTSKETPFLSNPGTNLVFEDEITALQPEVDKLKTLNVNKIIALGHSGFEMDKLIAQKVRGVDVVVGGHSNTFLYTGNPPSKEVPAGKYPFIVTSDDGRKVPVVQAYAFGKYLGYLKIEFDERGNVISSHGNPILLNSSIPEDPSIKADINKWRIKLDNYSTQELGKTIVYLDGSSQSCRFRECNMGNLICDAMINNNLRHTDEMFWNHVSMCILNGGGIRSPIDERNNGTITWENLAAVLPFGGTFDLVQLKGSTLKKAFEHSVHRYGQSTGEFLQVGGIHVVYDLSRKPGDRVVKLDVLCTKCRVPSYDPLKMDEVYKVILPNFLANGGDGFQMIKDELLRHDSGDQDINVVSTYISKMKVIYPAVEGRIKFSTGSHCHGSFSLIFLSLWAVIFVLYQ

[4] = target: T3, human CD39 (Homo sapiens, UniProt P49961); assay: Inhibition type experiments, malachite green assay on recombinant human CD39; format: biochemical
T3 sequence (P49961 1-510): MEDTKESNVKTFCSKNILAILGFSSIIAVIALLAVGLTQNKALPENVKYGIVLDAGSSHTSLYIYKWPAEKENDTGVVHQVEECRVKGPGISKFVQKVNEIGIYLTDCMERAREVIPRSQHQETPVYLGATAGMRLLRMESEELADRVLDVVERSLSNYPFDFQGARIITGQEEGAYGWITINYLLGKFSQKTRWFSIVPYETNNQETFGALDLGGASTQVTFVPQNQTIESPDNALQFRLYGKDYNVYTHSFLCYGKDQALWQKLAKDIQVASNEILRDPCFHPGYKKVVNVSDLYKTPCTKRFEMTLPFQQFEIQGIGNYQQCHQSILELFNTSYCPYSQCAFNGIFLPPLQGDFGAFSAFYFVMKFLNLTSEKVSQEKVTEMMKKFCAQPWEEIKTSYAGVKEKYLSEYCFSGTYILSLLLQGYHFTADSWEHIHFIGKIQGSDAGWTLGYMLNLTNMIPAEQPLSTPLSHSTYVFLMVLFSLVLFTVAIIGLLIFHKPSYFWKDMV

[5] = tested on: TNBC (MDA-MB-231) cell membrane preparations; assay: Malachite green assay, ATP hydrolysis by TNBC cell membrane preparations; format: biochemical, human; settings: increasing concentrations of ceritinib, 50 µM ATP
How it was run: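 Crude membranes came from ~90% confluent MDA-MB-231 or Ma-Mel-65 cells. Cells were homogenised in Tris/EDTA/saccharose/PMSF buffer, pH 7.4, and centrifuged at 1000 g, then 48,000 g for 1 h at 4°C. Pellets were washed and stored at −80°C in 50 mM Tris-HCl, pH 7.4. ATP hydrolysis (50 µM ATP, HEPES/Ca/Mg pH 7.4) was run with increasing test compound concentrations for 15 min at 37°C. Phosphate was read by malachite green (600 nm); triplicates, n=3.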

[6] = tested on: ALK; settings: ref 59 60; cited from earlier work
[7] = target: T4, NTPDase3 (Homo sapiens, UniProt O75355); assay: Malachite green assay, NTPDase3 in COS-7 cell membranes; format: biochemical
T4 sequence (O75355 1-529): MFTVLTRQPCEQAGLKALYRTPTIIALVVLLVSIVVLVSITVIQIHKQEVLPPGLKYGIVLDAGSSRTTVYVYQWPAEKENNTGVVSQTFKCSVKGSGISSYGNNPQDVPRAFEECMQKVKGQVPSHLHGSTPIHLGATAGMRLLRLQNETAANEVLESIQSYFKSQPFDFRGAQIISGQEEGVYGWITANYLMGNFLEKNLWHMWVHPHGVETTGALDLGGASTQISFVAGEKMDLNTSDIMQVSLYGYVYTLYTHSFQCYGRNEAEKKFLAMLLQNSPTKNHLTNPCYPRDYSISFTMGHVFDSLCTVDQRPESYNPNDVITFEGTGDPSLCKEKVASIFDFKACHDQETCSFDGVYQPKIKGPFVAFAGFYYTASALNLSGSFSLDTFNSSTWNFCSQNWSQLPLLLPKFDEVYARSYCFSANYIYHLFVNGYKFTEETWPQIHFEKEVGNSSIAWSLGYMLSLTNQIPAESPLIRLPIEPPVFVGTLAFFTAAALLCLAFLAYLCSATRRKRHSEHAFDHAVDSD
How it was run: as §1

[8] = read-out: % inhibition at 50 µM

IC50 [1]: > 50 µM
inhibition at 50 µM [1, 8]: -8%
IC50 [3]: > 50 µM
inhibition at 50 µM [3, 8]: 30%
Ki [4]: 11 µM
inhibition type ([4]; Km unchanged, Vmax decreased, Hanes-Woolf plot): non-competitive, allosteric
IC50 [7]: 22.7 ± 4 µM
Structure (SMILES): Cc1cc(Nc2ncc(Cl)c(Nc3ccccc3S(=O)(=O)C(C)C)n2)c(OC(C)C)cc1C1CCNCC1 [ceritinib, Ceritinib]
pKb of the piperidine nitrogen [2]: ~10
ATPase activity of cancer cell membranes [5]: decreased significantly
IC50 value against ALK [6]: subnanomolar range
